Inconclusive results are not listed.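 Rule for the calls, unless noted: active = viability increase at or above a cutoff of the median across tested compounds plus 3 SD (cut at about 8.5% in these data, passing the limit was not always enough); inconclusive = some gains above the cutoff, reason not given; inactive = the rest.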
Legend:
[1] = OD615 S. cerevisiae growth inhibition, permissive medium, pilot counter-assay, permissive growth control for S. cerevisiae lifespan shortening project (AID 705;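 active = growth inhibition above 25% in both replicates, a cutoff set 3 SD above the mean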); conditions: OD615, 24 h, at 10 µM, hits give high values
How it was run: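 Material: engineered DeaD yeast; compound dosing: one dose 10 µM, DMSO 0.25% final; measure: yeast growth inhibition indicated by reduced 24 h OD615; detection: OD615 turbidity read; incubation: cells pre-grown 4 h, then 24 h compound exposure, 30 °C humidified; medium: permissive synthetic complete medium with raffinose and galactose carbon sources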

[2] = Restrictive medium S. cerevisiae growth inhibition, OD615, pilot screen of yeast lifespan reduction project, restrictive growth control (AID 706;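 active = growth inhibition above a set limit, 3 SD over mean compound inhibition, in both replicates, cut at about 43% in these data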;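 note: modified DeaD lifespan yeast strain shifted to restrictive glucose medium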); conditions: OD615, 48 h, at 10 µM, hits give high values
How it was run: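 material = engineered S. cerevisiae DeaD strain | medium = glucose-based CSMM-D restrictive medium | times = 4 h pre-incubation, 48 h exposure at 30 °C | technique = OD615 absorbance reading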

[3] = viability gain of MRP-1-high H69AR cells under doxorubicin, pilot screen, MRP-1 activator project, CellTiter-Glo, duplicate (AID 807); conditions: H69AR viability with doxorubicin, CellTiter-Glo luminescence; at 10 µM; hits give high values;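 note: compound pretreatment 18-22 h then 72 h combined with doxorubicin; 0% = doxorubicin alone and 100% = vehicle without doxorubicin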
[4] = growth suppression of beta-catenin knockout HCT116, pilot screen, human colon tumor cells (AID 823;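 active = cell viability at or below a set limit in both duplicate runs, the limit being the all-compound median minus 4 SD, cut at about 23% in these data, passing the limit was not always enough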;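 note: 0% = wells killed by 20 µM Hyamine and 100% = untreated DMSO cell wells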); conditions: CellTiter-Glo, 60 h, at 10 µM, hits give low values
[5] = growth suppression of PTEN-deleted HCT116, pilot screen, cell-based, HCT116 clonal line, CellTiter-Glo (AID 824;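 active = viability at or below 27.92% in each of two runs, the all-compound median minus 4 SD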;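 note: 0% = 20 µM Hyamine control and 100% = vehicle cell control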); conditions: 60 h, at 10 µM, hits give low values
[6] = inhibitors of the yeast RAM network, pilot screen, dse1pr::URA3 reporter, 5-FOA selection (AID 869;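 active = inhibition over a set limit, the all-compound mean plus 3 SD, in both replicate runs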;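 note: 0% = DMSO wells with no growth and 100% = 10 µM 1-NA-PP1 with full growth; RAM network block rescues cells from 5-FOA so hits raise OD615 growth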); conditions: S. cerevisiae dse1pr::URA3 5-FOA growth, OD615, 2 d; at 10 µM; hits give high values; strain carries analog-sensitive mutant Cbk1 kinase
[7] = RAM signaling pathway blockade in yeast – S. cerevisiae, Pdr1DBD-CYC8 efflux-inhibited sensitized strain, primary screen (AID 1298;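 active = RAM network inhibition above 8.4% in each of two replicates, 3 SD over the compound average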;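 note: 0% = DMSO untreated cells without growth and 100% = 10 µM 1-NA-PP1 full growth; higher means more yeast growth rescued from 5-FOA killing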); conditions: S. cerevisiae cbk1-as DSE1-URA3 strain, 5-FOA growth OD615, 2 d; at 50 µM; hits give high values

CCOc1ccccc1N1CCN(S(=O)(=O)CC)CC1
inactive: growth inhibition [1] -0.885% | growth inhibition [2] 4.05% | viability increase [3] -1.83% | viability [4] 94.9% | viability [5] 97.6% | inhibition [6] 0.455% | RAM network inhibition [7] 6.05%

COc1ccc2ccccc2c1C1CC(=O)N2CN(Cc3ccco3)CSC2=C1C#N (stereo not given)
inactive: growth inhibition [1] 1.42% | growth inhibition [2] 16.4% | viability increase [3] -5.39% | viability [4] 82.5% | viability [5] 80.9% | inhibition [6] 3.5% | RAM network inhibition [7] 3.82%

COc1ccccc1N1CCN(C(=O)C2CCN(S(=O)(=O)c3ccccc3)CC2)CC1
inactive: growth inhibition [1] -0.075% | growth inhibition [2] 2.96% | viability increase [3] -1.42% | viability [4] 92.6% | viability [5] 95.6% | inhibition [6] 1.07% | RAM network inhibition [7] 5.76%

O=C(NC1CCCCCCC1)C1CCC(CNc2c(N3CCCC3)c(=O)c2=O)CC1 (stereo not given)
inactive: growth inhibition [1] -6.82% | growth inhibition [2] 0.64% | viability increase [3] 0.87% | viability [4] 91.6% | viability [5] 96% | inhibition [6] 0.85% | RAM network inhibition [7] 4.83%

COCCNS(=O)(=O)c1ccc(C2CNC(=O)C2)cc1 (stereo not given)
inactive: growth inhibition [1] -7.18% | growth inhibition [2] -6.89% | viability increase [3] -1.08% | viability [4] 110% | viability [5] 104% | inhibition [6] 2.2% | RAM network inhibition [7] -1.51%

COc1ccc(OC)c2c1sc(=NC(=O)C(C)(C)C)n2C
inactive: growth inhibition [1] -7.64% | growth inhibition [2] 6.31% | viability increase [3] -6.23% | viability [4] 84.1% | viability [5] 79.6% | inhibition [6] 3.72% | RAM network inhibition [7] 6.93%

CC(C)c1ccc(N(CC(=O)O)S(=O)(=O)c2cccnc2)cc1
inactive: growth inhibition [1] -2% | growth inhibition [2] 8.54% | viability increase [3] -1.28% | viability [4] 93.3% | viability [5] 98.7% | inhibition [6] -0.135% | RAM network inhibition [7] -1.88%

Cc1ccc(N(C(C)C(=O)O)S(=O)(=O)c2c(C)[nH]c(=O)[nH]c2=O)cc1 (stereo not given)
inactive: growth inhibition [1] 1.15% | growth inhibition [2] 11.8% | viability increase [3] -0.92% | viability [4] 102% | viability [5] 94.5% | inhibition [6] 0.555% | RAM network inhibition [7] -0.47%

CCOC(=O)C1=C(C)N=c2s/c(=C\C(=O)OC)c(=O)n2C1c1ccc(OC)cc1 (stereo not given)
inactive: growth inhibition [1] -2.88% | growth inhibition [2] 11.6% | viability increase [3] -2.64% | viability [4] 100% | viability [5] 101% | inhibition [6] 1.73% | RAM network inhibition [7] 4.95%

CCOC(=O)NC(C(F)(F)F)(C(F)(F)F)P(=O)(c1ccccc1)c1ccccc1
inactive: growth inhibition [1] -6.98% | growth inhibition [2] 4.49% | viability increase [3] -0.51% | viability [4] 95% | viability [5] 91.7% | inhibition [6] 0.93% | RAM network inhibition [7] 4.13%

CCOc1ccc(CC(=O)N2CCN(c3ccc(N4CCOCC4)nn3)CC2)cc1OCC
inactive: growth inhibition [1] -1.33% | growth inhibition [2] 8.3% | viability increase [3] 0.46% | viability [4] 103% | viability [5] 106% | inhibition [6] -0.385% | RAM network inhibition [7] 6.26%

Cc1nn(C)c(C)c1S(=O)(=O)N(CC(=O)NCc1ccco1)c1ccc(C(C)C)cc1
inactive: growth inhibition [1] -10.3% | growth inhibition [2] -2.95% | viability increase [3] -5.76% | viability [4] 96.8% | viability [5] 97.3% | inhibition [6] -0.17% | RAM network inhibition [7] 7.88%

O=C(CSc1nc2ccccc2c(=O)n1-c1ccccc1)N1CCN(CCO)CC1
inactive: growth inhibition [1] -8.67% | growth inhibition [2] -3.58% | viability increase [3] -2.9% | viability [4] 99.5% | viability [5] 98.6% | inhibition [6] 0.595% | RAM network inhibition [7] 1.04%

CCOC(=O)N1CCN(C(=O)Cn2ncc3c2-c2ccccc2OC3)CC1
inactive: growth inhibition [1] -14% | growth inhibition [2] -8.46% | viability increase [3] -1.16% | viability [4] 102% | viability [5] 95.9% | inhibition [6] 0.82% | RAM network inhibition [7] -1.43%

CC(C)(C)NC(=O)Cn1c(=O)oc2cc(S(=O)(=O)N3CCc4ccccc43)ccc21
inactive: growth inhibition [1] 0.45% | growth inhibition [2] -12.1% | viability increase [3] -3.16% | viability [4] 90% | viability [5] 89.5% | inhibition [6] 0.05% | RAM network inhibition [7] 7.21%

COc1ccc(C2C3=C(CC(C)(C)CC3=O)Nc3c2c(=O)[nH]c(=O)n3Cc2ccccc2)cc1 (stereo not given)
inactive: growth inhibition [1] -7% | growth inhibition [2] 6.84% | viability increase [3] -2.53% | viability [4] 89.5% | viability [5] 74.5% | inhibition [6] 1.65% | RAM network inhibition [7] 6.38%

Cn1c(SCc2c(F)cccc2Cl)nnc1-c1cnccn1
inactive: growth inhibition [1] 3.5% | growth inhibition [2] 9.8% | viability increase [3] -0.67% | viability [4] 96.5% | viability [5] 93.8% | inhibition [6] 1.94% | RAM network inhibition [7] 5.07%

COc1cc(OC)c(C2Oc3nc(SC)nnc3-c3ccccc3N2C(C)=O)cc1OC (stereo not given)
inactive: growth inhibition [1] 4.06% | growth inhibition [2] -0.66% | viability increase [3] -4.95% | viability [4] 108% | viability [5] 108% | inhibition [6] 3.23% | RAM network inhibition [7] 1.75%

Cc1nc2ccccn2c1/C(O)=C1\C(=O)C(=O)N(CCCN(C)C)C1c1ccc(Cl)cc1 (stereo not given)
inactive: growth inhibition [1] -12.2% | growth inhibition [2] -4.13% | viability increase [3] -1.34% | viability [4] 109% | viability [5] 95.9% | inhibition [6] 0.18% | RAM network inhibition [7] -1.78%

CCCn1c(C(O)c2ccc(OCC)cc2)nc2ccccc21 (stereo not given)
inactive: growth inhibition [1] -8.12% | growth inhibition [2] -1.57% | viability increase [3] -3.93% | viability [4] 94.9% | viability [5] 82.3% | inhibition [6] 1.36% | RAM network inhibition [7] -1.01%

CCCCN(CC)CCNc1c(NC2CCN(C(=O)OCC)CC2)c(=O)c1=O
inactive: growth inhibition [1] 2.35% | growth inhibition [2] 5.98% | viability increase [3] -0.12% | viability [4] 100% | viability [5] 95% | inhibition [6] 0.09% | RAM network inhibition [7] 3.37%

CC(=O)NCC(=O)N(c1ccccc1)C1(C(=O)NC2CCCCC2)CCCCC1
inactive: growth inhibition [1] -3.84% | growth inhibition [2] 6.72% | viability increase [3] -2.01% | viability [4] 103% | viability [5] 98.3% | inhibition [6] 0.165% | RAM network inhibition [7] -0.7%

CC(C)c1ccc(NC(=O)c2cnn(-c3ccccc3)c2NC(=O)c2ccco2)cc1
inactive: growth inhibition [1] -2.46% | growth inhibition [2] 0.43% | viability increase [3] -4.1% | viability [4] 89.7% | viability [5] 85.6% | inhibition [6] 1.9% | RAM network inhibition [7] 5.45%

Cc1ccc2nc(N3CCOCC3)c3nncn3c2c1
inactive: growth inhibition [1] -6.37% | growth inhibition [2] 3.97% | viability increase [3] -2.43% | viability [4] 106% | viability [5] 96.1% | inhibition [6] 0.915% | RAM network inhibition [7] 1.57%

CCOC(=O)C1=C(C)NC(C)=C(C(=O)OCC)C1c1nc2ccccc2[nH]1
inactive: growth inhibition [1] -21.8% | growth inhibition [2] -11.2% | viability increase [3] -1.33% | viability [4] 96.2% | viability [5] 96.3% | inhibition [6] 0.96% | RAM network inhibition [7] 1.43%

c1ccc(-n2ncc3c(NCc4cccnc4)ncnc32)cc1
inactive: growth inhibition [1] -9.01% | growth inhibition [2] 2.41% | viability increase [3] 3.3% | viability [4] 88.1% | viability [5] 83.6% | inhibition [6] 2.49% | RAM network inhibition [7] 0.31%

C=C(C)Cc1c(C)nc(-c2ccccc2)[nH]c1=O
inactive: growth inhibition [1] -14% | growth inhibition [2] -14.1% | viability increase [3] 0.87% | viability [4] 99.7% | viability [5] 98.5% | inhibition [6] 1.76% | RAM network inhibition [7] 1.46%

O=C(C1CCCN(S(=O)(=O)c2cccc3cccnc23)C1)N1CCN(c2ccc(F)cc2)CC1 (stereo not given)
inactive: growth inhibition [1] 2.49% | growth inhibition [2] 2.17% | viability increase [3] -0.16% | viability [4] 47.9% | viability [5] 61.8% | inhibition [6] -0.585% | RAM network inhibition [7] 2.25%

CCn1c(-c2cc(OC)ccc2OC)csc1=Nc1c(C)n(C)n(-c2ccccc2)c1=O
inactive: growth inhibition [1] -11.1% | growth inhibition [2] -22.9% | viability increase [3] 0.28% | viability [4] 93.8% | viability [5] 92.5% | inhibition [6] 1.58% | RAM network inhibition [7] 4.62%

c1ccc(CNc2nc3ccccc3[nH]2)cc1
inactive: growth inhibition [1] -4.7% | growth inhibition [2] 2.9% | viability increase [3] -5.29% | viability [4] 75.8% | viability [5] 80.7% | inhibition [6] 1.3% | RAM network inhibition [7] 0.44%

Cn1c(NC(=O)c2ccccc2C(F)(F)F)cc(=O)n(C)c1=O
inactive: growth inhibition [1] -16.9% | growth inhibition [2] -8.93% | viability increase [3] -2.06% | viability [4] 95.3% | viability [5] 90.7% | inhibition [6] 0.785% | RAM network inhibition [7] -1.32%

COC(=O)c1ccc(CSc2ncn[nH]2)o1
inactive: growth inhibition [1] -2.62% | growth inhibition [2] 3.27% | viability increase [3] 0.51% | viability [4] 94.7% | viability [5] 97.5% | inhibition [6] 0.395% | RAM network inhibition [7] 3.38%

CCOCCn1c(SCCc2ccccc2)nc2c1c(=O)[nH]c(=O)n2C
inactive: growth inhibition [1] -3.39% | growth inhibition [2] 10.7% | viability increase [3] -1.92% | viability [4] 98.8% | viability [5] 98.9% | inhibition [6] 1.69% | RAM network inhibition [7] 0.11%

N#CCC(=O)Nc1sc2c(c1C(N)=O)CCCC2
inactive: growth inhibition [1] -12.7% | growth inhibition [2] -7.35% | viability increase [3] -1.93% | viability [4] 97.5% | viability [5] 99.9% | inhibition [6] 3.18% | RAM network inhibition [7] 0.67%

Cc1ccc(-n2nc3ccc(N)cc3n2)cc1
inactive: growth inhibition [1] -12.9% | growth inhibition [2] 5.77% | viability increase [3] -5.26% | viability [4] 80% | viability [5] 78.5% | inhibition [6] 2.38% | RAM network inhibition [7] 2.79%

From PubChem BioAssay
